The values below come from article PMC9826503 (Chemmedchem, 2022).

Data set [1] has as its system HCC70 triple negative breast cancer cell line. Nature of the data set: Resazurin cytotoxicity assay, HCC70. The format is cell-based. As to conditions: for IC50: read-out: HCC70 IC50 and SD.
Data set [2] relates to cancer cell lines (HeLa, HCC70, MCF-7). Nature of the data set: Resazurin cytotoxicity assay, cancer cell lines as a group. It is filed as cell-based. As to conditions: read-out: IC50 values against the cancer cells. The gist of the method:
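HeLa, HCC70 and MCF-7 cells seeded at 5000 cells/well and left to attach overnight (37 °C, 9 % CO2). Treated 96 h with test compound (15.63–500.00 μM), 2 % (v/v) DMSO vehicle, or paclitaxel control (0.16–500 nM). Resazurin then added for 2–4 h; fluorescence read at ex 560/em 590 nm. Done in triplicate; IC50 by non-linear regression.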

For data set [3], the system named is MCF-7 hormone responsive breast cancer cell line. Nature of the data set: Resazurin cytotoxicity assay, MCF-7. The format is cell-based. As to conditions: for IC50: read-out: MCF-7 IC50 and SD.
The test system of data set [4] is HeLa cervical cancer cell line. Nature of the data set: Resazurin cytotoxicity assay, HeLa. It is filed as cell-based.
The test system of data set [5] is non-tumorigenic breast epithelial cell line MCF12A. Nature of the data set: Resazurin cytotoxicity assay, MCF-12A. It is filed as cell-based. As to conditions: read-out: MCF-12A IC50 and SD.
The subject of a further data set is human genomic DNA (gDNA). Nature of the data set: Agarose gel electrophoresis, ethidium bromide displacement from gDNA. It is filed as binding. A digest of the protocol:
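Human genomic DNA (100 ng) was incubated with test compound at 50 or 200 μM for 4 hours at 37 °C, alongside a 2 % (v/v) DMSO control and a cisplatin (200 μM) control. Mixtures with loading dye were run on a 0.8 % (w/v) agarose gel containing ethidium bromide, 45 min at 90 V in 1× TAE (40 mM Tris-acetate, 1 mM EDTA). Bands were imaged, and EtBr staining intensity was compared across lanes.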

Data set [6] addresses T1, bovine serum albumin (BSA) (Bos taurus, UniProt P02769). Nature of the data set: BSA fluorescence quenching titration, with and without site markers. It is filed as binding. The gist of the method: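 Emission spectra of BSA recorded at 293 K during titration with increasing test compound. Excitation 280 nm, emission 300–500 nm, slits 5 nm. Intensities corrected for inner filter effect using absorbances at the excitation and emission maxima. KSV from Stern-Volmer fit; kq = KSV/τ0, τ0 10−8 s. Site-marker runs: warfarin (site I) or ibuprofen (site II) added equimolar to BSA (each 5 μM) before titration.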

Data set [7] addresses T2, recombinant human topoisomerase I (Homo sapiens, UniProt P11387).
T2 sequence (P11387 1-765): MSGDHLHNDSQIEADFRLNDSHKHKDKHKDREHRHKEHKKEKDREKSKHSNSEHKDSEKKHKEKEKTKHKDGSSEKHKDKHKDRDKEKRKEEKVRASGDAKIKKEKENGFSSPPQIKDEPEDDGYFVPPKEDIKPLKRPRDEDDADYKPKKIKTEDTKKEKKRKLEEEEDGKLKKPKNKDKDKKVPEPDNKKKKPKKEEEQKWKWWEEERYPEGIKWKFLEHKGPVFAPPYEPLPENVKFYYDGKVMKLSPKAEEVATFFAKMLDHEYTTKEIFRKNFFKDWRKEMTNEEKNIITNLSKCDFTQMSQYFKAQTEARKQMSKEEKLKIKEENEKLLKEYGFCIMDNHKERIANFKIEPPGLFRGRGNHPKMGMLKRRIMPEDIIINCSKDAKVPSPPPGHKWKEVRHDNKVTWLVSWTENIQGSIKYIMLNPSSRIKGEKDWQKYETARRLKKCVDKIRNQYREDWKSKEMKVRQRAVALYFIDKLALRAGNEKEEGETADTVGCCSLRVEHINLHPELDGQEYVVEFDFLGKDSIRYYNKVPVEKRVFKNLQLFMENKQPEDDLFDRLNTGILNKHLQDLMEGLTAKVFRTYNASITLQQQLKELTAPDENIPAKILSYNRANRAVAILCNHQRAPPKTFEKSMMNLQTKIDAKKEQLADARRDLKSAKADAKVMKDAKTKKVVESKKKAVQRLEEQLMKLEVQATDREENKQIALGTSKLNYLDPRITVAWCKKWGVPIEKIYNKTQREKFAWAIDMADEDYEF
Nature of the data set: Topoisomerase I inhibition. The format is biochemical.

Data set [8] can be described thus: Time-dependent stability studies by UV-Vis spectrophotometry. The format is physicochemical. The following applies: 10^−5 M, 1 hour intervals for 24 hours. A digest of the protocol: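 Test compound was dissolved at 10−5 M in anhydrous DMSO at room temperature and filtered. UV-Vis spectra were then recorded hourly over 24 hours.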
Data set [9] addresses T1, bovine serum albumin (BSA). Nature of the data set: BSA UV-Vis absorption titration. The format is binding. As to conditions: 280 nm. The gist of the method: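 BSA (~20 μM, PBS pH 7.2; concentration set from ε280 = 43824 M−1 cm−1) titrated with test compound (0–~380 μM; stocks in MeOH). Equal compound volumes added to the sample and reference cells; each mixture incubated 2 min. BSA absorbance at 280 nm fitted to a double-reciprocal plot of 1/(A0−A) vs 1/[compound]. kapp taken as the intercept/slope ratio.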

Another data set deals with calf thymus DNA. Nature of the data set: Methylene blue DNA competition assay. It is filed as binding. The following applies: 50 and 200 μM, 100 ng calf thymus DNA, 15 μg/mL methylene blue. The gist of the method:
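Each 100 μL reaction held methylene blue (15 μg/mL), calf thymus DNA (100 ng) and test compound (50 or 200 μM) in MilliQ water, with a 0.05 % (v/v) DMSO vehicle control. Mixtures were incubated 10 minutes at room temperature in the dark. An emission scan was then recorded under fixed excitation. Runs were done in triplicate.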

Setting [10] is: (IC50 value in MCF12-A)/(IC50 value in cancer cell line).
Setting [11] is: Ibuprofen site marker (site II).
The mark [12] stands for this setting: No Site marker, KSV=kq τ0, τ0 10^−8 s.
The mark [13] stands for this setting: 96 hours, non-cancerous control.

Like-named read-outs stand apart in the source and are kept apart here.

T1 sequence (P02769 25-607): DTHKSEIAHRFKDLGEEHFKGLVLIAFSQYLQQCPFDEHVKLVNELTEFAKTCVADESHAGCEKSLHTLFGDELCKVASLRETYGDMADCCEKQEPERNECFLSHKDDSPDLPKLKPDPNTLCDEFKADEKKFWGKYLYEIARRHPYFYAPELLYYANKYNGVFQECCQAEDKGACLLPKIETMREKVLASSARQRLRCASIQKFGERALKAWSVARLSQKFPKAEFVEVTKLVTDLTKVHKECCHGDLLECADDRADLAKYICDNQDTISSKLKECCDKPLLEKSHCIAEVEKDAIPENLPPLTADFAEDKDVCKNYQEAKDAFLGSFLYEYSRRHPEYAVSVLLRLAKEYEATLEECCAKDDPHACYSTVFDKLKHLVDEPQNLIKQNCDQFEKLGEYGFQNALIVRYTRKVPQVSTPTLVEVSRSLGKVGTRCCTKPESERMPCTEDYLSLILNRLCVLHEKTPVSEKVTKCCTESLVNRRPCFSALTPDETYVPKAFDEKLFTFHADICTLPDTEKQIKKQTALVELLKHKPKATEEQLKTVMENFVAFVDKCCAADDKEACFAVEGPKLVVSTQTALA

Consider `CC(=O)O[C@H]1C(=O)[C@@]2(C)[C@H]([C@H](OC(=O)c3ccccc3)[C@]3(O)C[C@H](OC(=O)[C@H](O)[C@@H](NC(=O)c4ccccc4)c4ccccc4)C(C)=C1C3(C)C)[C@]1(OC(C)=O)CO[C@@H]1C[C@@H]2O` [Paclitaxel, paclitaxel, reference compound], for which the “SI (selectivity index), HCC70” value in data set [1] (setting [10]) came to 4.12. The IC50 is 0.00392 ± 0.00103 µM in data set [1] (Homo sapiens, HCC70, 96 h); 0.0024 to 0.00392 µM in [2]; 0.0024 ± 0.00111 µM in data set [3] (Homo sapiens, MCF7, 96 h); 0.0162 ± 0.00108 µM in data set [5] (Homo sapiens, MCF-12A, 96 h). In [3] (setting [10]), the “SI (selectivity index), MCF-7” value was 6.73. Besides, the “SI (selectivity index), HeLa” value in [4] (setting [10]) amounted to 5.96.

Consider “cis‐Cl, trans‐P‐[RuCl2(PPh3)2(btm)] [Compound 3]”, for which, in the data set on human genomic DNA (gDNA) (higher concentration (200 μM)), the “Intensity of EtBr stained gDNA band” value is “considerable dose‐dependent reduction in intensity”. In addition, the entries for the “K SV” value in [6] (setting [11]), in data set [6] (No Site marker) and in [6] (Warfarin site marker (site I)) were 9130 M⁻¹, 69500 M⁻¹ and 1290 M⁻¹, respectively. Moreover, the k q is 9.13e+11 M⁻¹ s⁻¹ in data set [6] (setting [11]), 6.95e+12 M⁻¹ s⁻¹ in data set [6] (setting [12]) and 1.29e+11 M⁻¹ s⁻¹ in [6] (Warfarin site marker (site I)). Also, in data set [7] (50 μM), the “Inhibition of Topo I activity” value is listed as “complete inhibition of Topo I”. Further, the IC50 in data set [3] (96 hours) was 8.87 ± 1.12 µM; in data set [4] (read-out: HeLa IC50 and SD, 96 hours), 6.29 ± 1.1 µM; in [5] (setting [13]) it was 36.5 ± 1.08 µM. In addition, in [8], the “Stability in anhydrous DMSO (UV-Vis spectral changes)” value was “blue‐shifted and decreasing MLCT band at 525 nm and an emerging MLCT band at 437 nm”. For the same molecule, the “apparent association constant (kapp)” value in [9] stood at 18900 M⁻¹. In addition, the “Competition with methylene blue for DNA binding (intercalation)” value in the data set on calf thymus DNA is reported as “no effect on the ability of methylene blue to bind to the DNA”.

As for `CC[C@@]1(O)C(=O)OCc2c1cc1n(c2=O)Cc2cc3ccccc3nc2-1` [camptothecin, reference compound], the “Inhibition of Topo I activity” value in data set [7] (200 μM) is on record as “failed to inhibit the enzyme”.

In the case of “trans‐P‐[RuCl(PPh3)2(pmt)]Cl [Compound 1]”, the “Intensity of EtBr stained gDNA band” value in the data set on human genomic DNA (gDNA) (higher concentration (200 μM)) is on record as “considerable dose‐dependent reduction in intensity”; with human genomic DNA (gDNA) (lower concentration (50 μM), relative to DMSO control), “decreases in the intensity of the EtBr stained gDNA”. In data set [1] (HCC70 versus MCF-7), the “fold less cytotoxic towards HCC70 compared to MCF-7” value was “more than 10 fold”. In addition, the values for the IC50 in [1] (96 hours), in data set [3] (96 hours) and in [5] (setting [13]) were 75.5 µM, 5.2 µM and 60.1 µM, respectively. The “K SV” value in data set [6] (setting [11]) stood at 1360 M⁻¹; in [6] (No Site marker), 88400 M⁻¹; in [6] (Warfarin site marker (site I)) it was 2090 M⁻¹. Moreover, the k q in [6] (setting [11]) was determined as 1.36e+11 M⁻¹ s⁻¹; in data set [6] (setting [12]), 8.84e+12 M⁻¹ s⁻¹; in data set [6] (Warfarin site marker (site I)), 2.09e+11 M⁻¹ s⁻¹. Moreover, the “Inhibition of Topo I activity” value in data set [7] (50 and 200 μM) was “inhibited Topo I activity”. Besides, the “Stability in anhydrous DMSO (UV-Vis spectral changes)” value in data set [8] is reported as “noticeable alterations in the electronic spectrum”. For the same molecule, the “apparent association constant (kapp)” value in [9] is 90200 M⁻¹. The “Competition with methylene blue for DNA binding (intercalation)” value in the data set with calf thymus DNA was “competitively bind to the calf thymus DNA in a concentration‐dependent manner”.
